Many of the other results were omitted from the sample, so hits are more common in it than they were.
IDH1 mut inh: inhibitors of human IDH1 R132H; 70,000 tested, 0.18% active; inhibition, % at 10 µM; IDH1 R132H reductase, diaphorase/resazurin fluorescence, 60 min; O75874; AID 624101; in the data active = inhibition above about 34%;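 note: 0% = DMSO and 100% = no enzyme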
T cruzi growth-1: inhibitors of T. cruzi proliferation | T. cruzi beta-gal in NIH3T3, GalScreen luminescence, 90 h | inhibition, % at 8.34 µM | 77,000 tested, 5.9% active;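 active = mean inhibition above about 93%, with at least 55% of replicates each passing it, limit read from the data, passing the limit was not always enough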
KDM4C inh: inhibitors of human demethylase GASC-1 KDM4C; AID 720574; 96,000 tested, 0.15% active; GST-KDM4C 2-372, H3K9me3 peptide, LANCE TR-FRET; Q9H3R0; inhibition, % at 12.5 µM;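 active = mean replicate inhibition above about 25%, with at least 55% of replicates also reaching it, limit read from the data, passing the limit was not always enough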
Target sequence (Q9H3R0 2-372 limits assumed): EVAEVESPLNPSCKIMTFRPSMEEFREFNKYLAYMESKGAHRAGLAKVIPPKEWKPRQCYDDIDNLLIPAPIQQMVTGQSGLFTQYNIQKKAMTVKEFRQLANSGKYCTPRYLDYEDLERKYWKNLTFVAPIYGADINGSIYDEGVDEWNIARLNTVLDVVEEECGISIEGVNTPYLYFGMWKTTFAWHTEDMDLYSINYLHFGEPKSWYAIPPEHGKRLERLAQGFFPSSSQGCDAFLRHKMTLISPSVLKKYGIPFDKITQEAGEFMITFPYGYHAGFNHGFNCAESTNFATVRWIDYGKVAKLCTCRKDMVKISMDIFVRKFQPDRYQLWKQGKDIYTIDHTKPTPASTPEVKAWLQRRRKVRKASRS
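Material: GST-tagged GASC-1 (JMJD2C) catalytic fragment, aa 2-372 / Quantity: enzyme final amount 10 nM / Medium: HEPES buffer, pH 7.5, plus ascorbate / Doses: one test concentration per compound / Incubation: 30 min reaction, 60 min detection, RT / Measured by: LANCE TR-FRET / Read-out: inhibition from TR-FRET ratio decrease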
T cruzi growth-2: inhibitors of T. cruzi proliferation; shares compounds with T cruzi growth-1; T. cruzi beta-gal in NIH3T3, GalScreen luminescence, 90 h; inhibition, % at 8.35 µM; 5,600 tested, 72% active; AID 651739;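 active = mean replicate inhibition above about 95% and at least 55% of replicates individually reaching it, limit read from the data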
T cruzi growth-3: blocks T. cruzi growth in NIH3T3 host cells. T. cruzi beta-gal in NIH3T3, GalScreen luminescence, 90 h. inhibition, % at 2.09 µM. 5,600 tested, 21% active. shares compounds with T cruzi growth-1. AID 651740;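 active = mean inhibition above about 95%, with at least 55% of replicates also reaching it, limit read from the data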;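 note: plate controls were neutral control median for no effect and positive control median for full effect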
NIH3T3 tox: kills mouse NIH/3T3 fibroblasts; shares compounds with T cruzi growth-1; NIH/3T3 viability, CellTiter-Glo ATP luminescence, 90 h; cytotoxicity (signal decrease), % at 8.35 µM; 5,600 tested, 14% active; AID 651742;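 active = mean signal decrease across replicates above about 35% based on untreated-well scatter, with enough replicates individually passing, limit read from the data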;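 note: 0% = median of neutral control wells and 100% = median of positive control wells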
NIH3T3 tox 2: NIH/3T3 (mouse) viability loss | AID 651744 | NIH/3T3 viability, CellTiter-Glo ATP luminescence, 90 h | inhibition, % at 24.9 µM | shares compounds with T cruzi growth-1 | 5,600 tested, 56% active;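 active = mean loss of cell viability signal at or above a set limit, and enough replicates individually reaching it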;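 note: 0% = median of neutral control wells and 100% = median of positive control wells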
Numbers without * were called inactive; . = no result shown.

SMILES | IDH1 mut inh | T cruzi growth-1 | KDM4C inh | T cruzi growth-2 | T cruzi growth-3 | NIH3T3 tox | NIH3T3 tox 2
CC(C)NC(=O)N1[C@H](CO)[C@@H](c2ccc(-c3ccc(F)cc3)cc2)[C@@H]1C#N | . | 32 | -1 | . | . | . | .
Cc1occc1C(=O)NCCc1ccc(S(N)(=O)=O)cc1 | 0 | . | . | . | . | . | .
O=C(Nc1cccc(F)c1)N1CCCCN2[C@H](CO)[C@H](c3ccc(-c4ccccc4F)cc3)[C@H]2C1 | . | 101* | -2 | 104* | 112* | 117* | 104*
C[C@@H]1CCCCO[C@@H](CN(C)CC2CCCCC2)[C@H](C)CN([C@@H](C)CO)C(=O)c2cc(NC(=O)Nc3ccccc3)ccc2O1 | 1 | 105* | 2 | 101* | 58 | 31 | 104*
COc1ccccc1S(=O)(=O)N(C)C[C@H]1Oc2cc(C#CCC(C)C)ccc2S(=O)(=O)N([C@@H](C)CO)C[C@H]1C | 0 | 113* | 0 | 95* | 108* | 13 | 81*
CC(C)CC#Cc1ccc2c(c1)O[C@H](CN(C)C(=O)c1ccccc1)[C@H](C)CN([C@@H](C)CO)S2(=O)=O | 0 | 118* | -3 | 104* | 98* | 22 | 106*
O=C(C[C@H]1CC[C@@H]2[C@H](COC[C@@H](O)CN2S(=O)(=O)c2ccccc2)O1)Nc1ccc(-c2ccccc2)cc1 | . | 69 | 0 | . | . | . | .
C[C@@H]1CN([C@@H](C)CO)C(=O)c2cc(NC(=O)C3CCCCC3)ccc2O[C@@H]1CN(C)Cc1ccc(C(F)(F)F)cc1 | 1 | 72* | -1 | 78 | 15 | 26 | 31*
C[C@@H]1CCCCO[C@@H](CN(C)CC2CCCCC2)[C@@H](C)CN([C@H](C)CO)C(=O)c2cc(N(C)C)ccc2O1 | -4 | 77 | -1 | . | . | . | .
COc1ccc(C#Cc2ccc3c(c2)O[C@@H](CN(C)S(=O)(=O)c2ccccc2F)[C@@H](C)CN([C@@H](C)CO)S3(=O)=O)cc1 | -4 | . | -9 | . | . | . | .
O=C(C[C@@H]1CC[C@@H]2[C@H](COC[C@@H](O)CN2C(=O)Nc2cc(Cl)cc(Cl)c2)O1)N1CCCCC1 | . | 79 | -2 | . | . | . | .
COc1ccc(S(=O)(=O)NCc2ccccc2)cc1-c1nnc2c3ccccc3c(C)nn12 | 0 | . | . | . | . | . | .
C[C@@H]1CCCCO[C@@H](CN(C)CC2CCCCC2)[C@@H](C)CN([C@@H](C)CO)C(=O)c2cc(NC(=O)Nc3ccccc3)ccc2O1 | -3 | 125* | 0 | 104* | 92 | 23 | 103*
COc1ccc(CN2C(=O)C(O)(CC(=O)c3ccc(Cl)s3)c3ccccc32)cc1OC (stereo unspecified) | 0 | . | . | . | . | . | .
CCCCCCCC/C=C/CCCCCCCC(=O)NC(CO)Cc1ccc(O)cc1 (stereo unspecified) | 0 | . | . | . | . | . | .
O=C(CSc1nnc(-c2cccnc2)n1-c1cccc(C(F)(F)F)c1)c1ccc(F)cc1 | 0 | . | . | . | . | . | .
COc1ccc(NC(=O)CN(c2ccc(F)c(Cl)c2)S(C)(=O)=O)cc1Cl | 0 | . | . | . | . | . | .
O=C(Cc1ccccc1)N1CC[C@@H]2[C@@H](CO)Nc3ccc(-c4ccccc4F)cc3[C@@H]21 | . | 88 | -3 | . | . | . | .
CC(=O)N(C)C[C@@H]1Oc2cc(C#Cc3cccnc3)ccc2S(=O)(=O)N([C@H](C)CO)C[C@H]1C | 2 | 33 | -2 | . | . | . | .
CCOC(=O)c1ccc(NC(=O)CSc2nc3ccc(C)cc3[nH]2)cc1 | 0 | . | . | . | . | . | .
N#C[C@H]1[C@H](c2ccc(-c3ccc(F)cc3)cc2)[C@H](CO)N1c1nc(-c2ccccc2)cs1 | . | . | -6 | . | . | . | .
COc1ccc(S(=O)(=O)N(C)C[C@@H]2OCCCC[C@@H](C)Oc3ccc(NS(=O)(=O)c4ccc(F)cc4)cc3C(=O)N([C@H](C)CO)C[C@H]2C)cc1 | . | 101* | 0 | 111* | 67 | 22 | -6

Bioassay records: PubChem BioAssay, Broad Institute
